From ChEMBL document CHEMBL3414437, “Synthesis of CDDO-amino acid-nitric oxide donor trihybrids as potential antitumor agents against both drug-sensitive and drug-resistant colon cancer” (J Med Chem, 2015) come the findings set out here.

The source made the active and inactive calls. No cut-off for these calls is given here.

The target of data set [1] is Signal transducer and activator of transcription 3 (Homo sapiens) (UniProt P40763). Description: Inhibition of STAT3 protein phosphorylation in human HCT8 cells at 1 uM incubated for 24 hrs by Western blotting method. Format: cell-based. To be noted: HCT-8. Summed up:
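Cells (1 x 10^6) grown 24 h in 6 cm dishes, then exposed in duplicate for 24 h to 0.25, 0.5 or 1 µM compound, with or without PTIO. Lysates (20 µg/lane) were run on 7.5% SDS-PAGE, blotted to PVDF and blocked in 5% milk. HRP secondaries with ECL detection; bands quantified by densitometry against β-actin or GAPDH. Three separate experiments, mean ± SD.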
A general note: In western blotting, separated proteins are transferred to a membrane and probed.

Data set [2] relates to Mus musculus. The data set can be described thus: Toxicity in nude BALB/c mouse xenografted with FU-resistant human HCT8 cells assessed as abnormal size changes in liver at 17.8 to 35.7 umol/kg administered as via oral gavage daily for 21 days. Format: organism-based, HCT-8. To be noted: in vivo, 504 h. Summed up:
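Male BALB/c nude mice aged 6-8 weeks, implanted s.c. in the right flank with HCT-8/5-FU cells (2 × 10^6). Once tumors reached 180-200 mm3 (days 9-11), randomized to daily gavage for 21 days in cremophor-EL/DMSO/PBS (1:1:8), 0.2 mL. At the end, liver, kidney, lung and heart checked for size, colour and weight. n = 8 per group.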
In general terms: Xenograft models place foreign cells or tissue in a host animal.

Data set [3] has as its system Mus musculus. Description: Toxicity in ICR mouse assessed as mouse mortality incidence at 0.60 x 10^3 to 2.38 x 10^3 umol/kg administered as single dose via oral gavage measured up to 14 days post treatment. To be noted: in vivo, 336 h. It is filed as organism-based. Summed up: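 Adult ICR mice of either sex were randomised and given a single oral gavage dose of 500, 1000, 1500 or 2000 mg/kg in cremophor-EL/DMSO/PBS (1:1:8). Survival, behaviour, water and food intake, body weight and activity were monitored for up to 14 days. Body weights were taken on days 0, 7 and 14.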

Data set [4] deals with ATP-dependent translocase ABCB1 (Homo sapiens, UniProt P08183). Description: Induction of nitrosylation of P-gp protein in FU-resistant human HCT8 cells at 0.25 to 1 uM incubated for 24 hrs by Western blotting method. It is filed as cell-based. To be noted: hct-8, 24 h. Summed up: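 HCT-8/5-FU cells (1 × 10^6) treated in duplicate for 24 h with 0.25, 0.5 or 1 µM test compound or 1 µM reference, with or without PTIO. Lysates immunoprecipitated overnight at 4 °C with anti-nitrotyrosine antibody on protein G beads. Eluates blotted with specific anti-Pgp, anti-MRP1 or anti-BCRP antibodies and quantified by densitometry. Mean ± SD of three experiments.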
Chain of ATP-dependent translocase ABCB1 (P08183 whole entry): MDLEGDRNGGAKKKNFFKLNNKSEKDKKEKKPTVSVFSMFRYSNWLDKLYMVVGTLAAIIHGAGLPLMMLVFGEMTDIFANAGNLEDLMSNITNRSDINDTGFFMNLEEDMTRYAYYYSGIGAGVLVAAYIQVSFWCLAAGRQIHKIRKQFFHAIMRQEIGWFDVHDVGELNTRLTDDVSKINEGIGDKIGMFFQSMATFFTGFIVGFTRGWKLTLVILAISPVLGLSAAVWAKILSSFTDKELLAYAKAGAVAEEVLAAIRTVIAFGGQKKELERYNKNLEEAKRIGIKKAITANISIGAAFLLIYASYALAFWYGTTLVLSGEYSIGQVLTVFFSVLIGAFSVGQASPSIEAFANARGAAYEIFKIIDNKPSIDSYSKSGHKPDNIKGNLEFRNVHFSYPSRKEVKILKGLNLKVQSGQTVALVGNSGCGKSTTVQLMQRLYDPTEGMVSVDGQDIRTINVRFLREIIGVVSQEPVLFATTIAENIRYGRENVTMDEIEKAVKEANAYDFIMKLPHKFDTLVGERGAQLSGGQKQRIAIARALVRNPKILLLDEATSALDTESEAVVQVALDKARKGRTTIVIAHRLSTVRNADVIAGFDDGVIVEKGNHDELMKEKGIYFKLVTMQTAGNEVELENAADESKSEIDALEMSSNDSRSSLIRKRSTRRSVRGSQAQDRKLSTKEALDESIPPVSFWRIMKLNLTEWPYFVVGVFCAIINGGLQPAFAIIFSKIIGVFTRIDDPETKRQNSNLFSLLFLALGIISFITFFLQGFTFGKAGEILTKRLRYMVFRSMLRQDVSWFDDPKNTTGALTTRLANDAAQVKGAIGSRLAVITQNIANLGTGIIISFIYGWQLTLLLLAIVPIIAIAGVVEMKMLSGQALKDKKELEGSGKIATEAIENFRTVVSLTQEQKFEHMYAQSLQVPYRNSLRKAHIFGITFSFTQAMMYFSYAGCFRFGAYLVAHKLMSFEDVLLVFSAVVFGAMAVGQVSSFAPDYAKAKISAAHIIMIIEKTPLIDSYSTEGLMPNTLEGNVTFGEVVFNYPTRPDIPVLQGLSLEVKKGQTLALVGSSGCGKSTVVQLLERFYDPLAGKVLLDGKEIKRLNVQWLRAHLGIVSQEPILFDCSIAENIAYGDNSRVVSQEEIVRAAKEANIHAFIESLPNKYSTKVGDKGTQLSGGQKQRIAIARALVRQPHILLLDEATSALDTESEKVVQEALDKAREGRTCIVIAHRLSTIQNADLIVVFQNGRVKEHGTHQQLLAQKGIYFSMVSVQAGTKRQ

Chain of Signal transducer and activator of transcription 3 (Homo sapiens) (P40763 whole entry): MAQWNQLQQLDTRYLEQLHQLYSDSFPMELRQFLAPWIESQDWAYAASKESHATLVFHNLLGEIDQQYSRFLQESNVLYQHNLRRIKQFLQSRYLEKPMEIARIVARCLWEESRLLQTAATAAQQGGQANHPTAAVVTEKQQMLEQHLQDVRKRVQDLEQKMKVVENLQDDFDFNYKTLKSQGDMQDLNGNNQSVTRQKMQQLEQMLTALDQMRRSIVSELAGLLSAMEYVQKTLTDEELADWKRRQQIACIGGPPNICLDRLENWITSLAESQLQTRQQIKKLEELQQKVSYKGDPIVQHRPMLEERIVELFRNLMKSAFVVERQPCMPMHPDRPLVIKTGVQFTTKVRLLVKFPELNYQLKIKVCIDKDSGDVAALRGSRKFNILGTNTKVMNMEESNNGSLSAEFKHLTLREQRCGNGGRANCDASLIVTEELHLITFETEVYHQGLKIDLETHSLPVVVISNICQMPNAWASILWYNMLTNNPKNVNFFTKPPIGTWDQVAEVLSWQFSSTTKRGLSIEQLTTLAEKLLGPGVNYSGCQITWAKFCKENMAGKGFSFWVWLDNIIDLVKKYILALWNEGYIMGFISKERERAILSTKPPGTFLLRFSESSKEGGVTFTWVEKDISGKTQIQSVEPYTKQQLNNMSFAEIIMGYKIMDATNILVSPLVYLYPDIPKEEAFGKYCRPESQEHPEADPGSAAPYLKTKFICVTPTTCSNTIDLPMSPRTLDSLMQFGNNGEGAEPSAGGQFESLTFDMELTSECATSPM

On to `COC(=O)[C@]12CCC(C)(C)C[C@H]1[C@H]1C(=O)C=C3[C@@]4(C)C=C(C#N)C(=O)C(C)(C)[C@@H]4CC[C@@]3(C)[C@]1(C)CC2` [BARDOXOLONE METHYL], for which the inhibition entry in data set [1] was “Active”.
Consider `CC1(C)CC[C@]2(C(=O)NCC(=O)OCC#CCOc3no[n+]([O-])c3S(=O)(=O)c3ccccc3)CC[C@]3(C)[C@H](C(=O)C=C4[C@@]5(C)C=C(C#N)C(=O)C(C)(C)[C@@H]5CC[C@]43C)[C@@H]2C1`, for which the Activity result in the data set with Mus musculus [2] is “Non-toxic”; in the data set on Mus musculus [3] it was “Non-toxic”; in data set [4] it was “Dose-dependent effect”.
